Measurements taken from ChEMBL document CHEMBL4017500 (J Med Chem, 2017).
One block for each compound: values may come before it. Active and inactive are the calls of the source. The calls are words filed in the database; no cut-off is given here.

How the values were obtained:
[1] = Inhibition of bacterial MBP-fused NDM1 expressed in Escherichia coli BL21(DE3) ausing fluorocillin as substrate preincubated for 20 mins followed by substrate addition measured at 1 sec time interval for 25 mins by fluorescence assay; parameters: species or system Bacteria
Procedure, shortened: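 NDM-1 pre-incubated 20 min with inhibitor (final 100 μM to 1 nM) in 50 mM HEPES pH 7.0 with 2 mM CHAPS. Reaction started with fluorocillin (final 87 nM, below KM), NDM-1 final 25 pM. Fluorescence read at λex/em 495/525 nm, 10 reads over ~25 min.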

[2] = Inhibition of bacterial MBP-fused NDM1 expressed in Escherichia coli BL21(DE3) ausing chromacef as substrate preincubated for 20 mins followed by substrate addition measured after 0.3 mins; parameters: species or system Bacteria
Procedure, shortened: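 Preincubated 20 min, then 3 μM substrate (~3×KM) added. A442 followed ~0.3 min at 25 °C. Activity scaled to uninhibited (100%) and no-enzyme (0%) controls, fitted to a Hill-type equation.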

[3] = biological target: Metallo-beta-lactamase type 2 (Serratia marcescens) (UniProt P52699); experiment: Inhibition of Serratia marcescens IMP1 expressed in Escherichia coli BL21(DE3) at 50 uM using chromacef as substrate preincubated for 10 mins followed by substrate addition measured after 20 mins by HTS assay relative to control
Procedure, shortened: (§1)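 Colorimetric chromacef screen, final 50 mM HEPES, 2 mM CHAPS, pH 7.0. Substrate added at 3 μM (NDM-1, ~3×KM), 7.2 μM (IMP-1) or 16 μM (VIM-2). […] Percent inhibition calculated.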

Bacteria [4] = experiment: Inhibition of bacterial MBP-fused NDM1 expressed in Escherichia coli BL21(DE3) at 50 uM using chromacef as substrate preincubated for 10 mins followed by substrate addition measured after 20 mins by HTS assay relative to control; procedure, shortened: as §1
[5] = biological target: Beta-lactamase VIM-2 (Pseudomonas aeruginosa) (UniProt Q9K2N0); experiment: Inhibition of Pseudomonas aeruginosa VIM2 expressed in Escherichia coli BL21(DE3) at 50 uM using chromacef as substrate preincubated for 10 mins followed by substrate addition measured after 20 mins by HTS assay relative to control; procedure, shortened: as §1
Bacteria [6] = experiment: Binding affinity to bacterial NDM-1 expressed in Escherichia coli BL21(DE3) assessed as intrinsic tryptophan fluorescence quenching up to 32 uM after 30 mins by luminescence spectrometric method relative to control
Procedure, shortened: (§2)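 NDM-1 at 2 μM final in 50 mM HEPES pH 7.5 mixed with compound at 4–32 μM, incubated 30 min. Emission scanned 300–400 nm with excitation at 280 nm. Relative tryptophan fluorescence read at 348 nm, with buffer set to 0% and inhibitor-free NDM-1 to 100%. Control run with 2 μM L-tryptophan in place of enzyme.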

Bacteria [7] = experiment: Binding affinity to bacterial CoCoNDM-1 expressed in Escherichia coli BL21(DE3) assessed as metal stripping at 1 to 2 equiv by 1H NMR spectroscopic method
Procedure, shortened: (§3)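 Apo-NDM-1 concentrated to ~1 mM and loaded with 2 equiv CoCl2. Samples in 50 mM HEPES, 150 mM NaCl, 10% D2O, pH 6.8. Compounds from 50–100 mM DMSO stocks titrated in ~5 μL aliquots. 1H spectra recorded at 292 K, 300.16 MHz.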

Bacteria [8] = experiment: Binding affinity to bacterial CoCoNDM-1 expressed in Escherichia coli BL21(DE3) assessed as metal stripping at 1 to 2 equiv after 30 mins by UV-Visible spectroscopic method
Procedure, shortened: (§4)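 Apo-NDM-1 at 300 μM in 50 mM HEPES, 150 mM NaCl, pH 6.8, loaded with 2 molar equiv CoCl2. […] Absorbance read 300–700 nm at 25 °C as difference spectra against buffer blank, normalized at 700 nm.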

[9] = Fluorescence quenching activity assessed as reduction in tryptophan fluorescence up to 32 uM after 30 mins by luminescence spectrometric method
Procedure, shortened: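 NDM-1 (2 μM final) in 50 mM HEPES pH 7.5 with compound at 4–32 μM for 30 min. Excitation 280 nm, emission scanned 300–400 nm, intensity taken at 348 nm. Scaled with buffer as 0% and inhibitor-free enzyme as 100%. Free L-tryptophan (2 μM) run as control.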

Bacteria [10] = experiment: Binding affinity to bacterial NDM-1 expressed in Escherichia coli BL21(DE3) assessed as Zn2+ stripping up to 128 uM after 30 mins by equilibrium dialysis method
Procedure, shortened: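 NDM-1 (8 μM final) in 50 mM HEPES pH 7.5 mixed with compound at 0–128 μM for 30 min. Then dialyzed 4 h against metal-free 50 mM HEPES pH 7.5. Residual Zn(II) measured by ICP-AES at 213.856 nm.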

Bacteria [11] = experiment: Binding affinity to bacterial CoCoNDM-1 expressed in Escherichia coli BL21(DE3) assessed as CoCoNDM-1-compound ternary complex formation at 1 to 2 equiv after 30 mins by UV-Visible spectroscopic method; procedure, shortened: as §4
Bacteria [12] = experiment: Binding affinity to bacterial NDM-1 expressed in Escherichia coli BL21(DE3) assessed as increase in intrinsic tryptophan fluorescence up to 32 uM after 30 mins by luminescence spectrometric method relative to control; procedure, shortened: as §2
Bacteria [13] = experiment: Binding affinity to bacterial CoCoNDM-1 expressed in Escherichia coli BL21(DE3) assessed as CoCoNDM-1-compound ternary complex formation at 1 equiv by 1H […] spectroscopic method
Bacteria [14] = experiment: Binding affinity to bacterial CoCoNDM-1 expressed in Escherichia coli BL21(DE3) assessed as CoCoNDM-1-compound ternary complex formation at 3 to 5 equiv by 1H NMR spectroscopic method; procedure, shortened: as §3
[15] = Inhibition of bacterial NDM1; parameters: species or system Bacteria
Procedure, shortened: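 Chromogenic NDM-1 assay: enzyme (3 nM) pre-incubated 20 min with ~20 inhibitor concentrations in 50 mM HEPES, 1% DMSO, pH 7.0. Chromacef substrate 3 μM (~3×KM). Absorbance at 442 nm followed ~0.3 min at 25 °C.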

Bacteria [16] = experiment: Inhibition of bacterial MBP-fused NDM1 expressed in Escherichia coli BL21(DE3) ausing fluorocillin as substrate preincubated for 20 mins followed by substrate addition measured at 1 sec time interval for 25 mins in presence of ZnSO4 by fluorescence assay
[17] = Metal chelating activity assessed as Co2+-compound complex formation at 1 equiv by 1H NMR spectroscopic method; type: functional
Procedure, shortened: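 Apo-NDM-1 concentrated to ~1 mM and given 2 equivalents of CoCl2, in 50 mM HEPES, 150 mM NaCl, 10% D2O, pH 6.8. Compounds, from DMSO stocks of 50–100 mM, titrated in. 1H NMR spectra recorded at 292 K at 300.16 MHz.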

Beta-lactamase VIM-2 = Beta-lactamase VIM-2 (Pseudomonas aeruginosa, UniProt Q9K2N0); experiment: Inhibition of Pseudomonas aeruginosa VIM2 expressed in Escherichia coli BL21(DE3) using fluorocillin as substrate preincubated for 10 mins followed by substrate addition measured after 20 mins by HTS assay

Chain of Metallo-beta-lactamase type 2 (Serratia marcescens) (P52699 19-246 limits assumed): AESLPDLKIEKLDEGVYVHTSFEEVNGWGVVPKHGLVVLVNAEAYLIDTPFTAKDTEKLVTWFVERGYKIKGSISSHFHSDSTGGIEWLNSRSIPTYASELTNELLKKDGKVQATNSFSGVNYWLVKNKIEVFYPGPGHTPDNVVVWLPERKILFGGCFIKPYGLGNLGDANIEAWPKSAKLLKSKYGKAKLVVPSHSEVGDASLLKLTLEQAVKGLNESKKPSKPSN

IC50 [1]: 390 nM | IC50 [2]: 660 nM
SMILES: O=C(O)c1cc(-c2ccc(O)cc2)cc(C(=O)O)n1

IC50 [2]: > 50000 nM
SMILES: O=C(O)c1cccc(C(=O)NCc2cccs2)n1

IC50 [2]: 22000 nM
SMILES: CC(C)[C@@H](NC(=O)c1cccc(C(=O)O)n1)C(=O)O

inhibition [3]: > 60% | inhibition (Bacteria [4]): > 60% | inhibition [5]: > 60%
SMILES: Oc1c(I)cc(Cl)c2cccnc12

IC50 [2]: > 50000 nM
SMILES: O=C(O)c1cccc(C(=O)NCc2ccc3c(c2)OCO3)n1

IC50 [2]: > 50000 nM
SMILES: CC(C)CNC(=O)c1cccc(C(=O)O)n1

IC50 [2]: > 50000 nM
SMILES: O=C(O)c1cccc(C(=O)Nc2ccccc2)n1

IC50 [2]: > 50000 nM
SMILES: O=C(O)c1cccc(C(=O)NC2CCCCC2)n1

IC50 [2]: 8400 nM
SMILES: O=C(O)c1cc(NCc2ccccc2)cc(C(=O)O)n1

IC50 [2]: 4500 nM
SMILES: COc1ccc(Nc2cc(C(=O)O)nc(C(=O)O)c2)cc1

IC50 [2]: 5000 nM
SMILES: O=C(O)c1cc(Cl)cc(C(=O)O)n1

IC50 [2]: > 50000 nM
SMILES: CC(C)NC(=O)c1cccc(C(=O)O)n1

IC50 [2]: 990 nM
SMILES: O=C(O)c1cc(-c2ccccc2)cc(C(=O)O)n1

IC50 [1]: 430 nM | IC50 [2]: 600 nM
SMILES: O=C(O)c1cc(-c2cccc(O)c2)cc(C(=O)O)n1

IC50 [1]: 380 nM | IC50 [2]: 430 nM
SMILES: COc1ccc(-c2cc(C(=O)O)nc(C(=O)O)c2)cc1

IC50 [2]: > 50000 nM
SMILES: O=C(O)c1cccc(C(=O)NCCc2cccs2)n1

IC50 [1]: 190 nM | IC50 [2]: 570 nM
SMILES: CN(C)c1ccc(-c2cc(C(=O)O)nc(C(=O)O)c2)cc1

IC50 [2]: 3400 nM
SMILES: O=C(O)c1cc(Nc2ccccc2)cc(C(=O)O)n1

IC50 [2]: > 50000 nM
SMILES: O=C(O)c1cccc(C(=O)NC2CCCC2)n1

inhibition [3]: > 60% | inhibition (Bacteria [4]): > 60% | inhibition [5]: > 60%
SMILES: c1ccc(C2=NCCS2)nc1

Activity (Bacteria [6]): < 10% | Activity (Bacteria [7]): Active | Activity (Bacteria [8]): Active | Activity (Bacteria [10]): Active
SMILES: O=C(O)CN(CCN(CC(=O)O)CC(=O)O)CC(=O)O
Activity [9]: inactive

IC50 [2]: > 50000 nM
SMILES: O=C(O)c1cccc(C(=O)NCc2ccccc2)n1

IC50 [2]: 24000 nM
SMILES: O=C(O)c1cccc(C(=O)NCc2nccs2)n1

IC50 [2]: > 50000 nM
SMILES: O=C(O)c1cccc(C(=O)NCCc2ccccc2)n1

IC50 [2]: > 50000 nM
SMILES: COc1ccc(CNC(=O)c2cccc(C(=O)O)n2)cc1

IC50 [2]: 5800 nM
SMILES: O=C(O)c1cc(NCc2ccc3c(c2)OCO3)cc(C(=O)O)n1

IC50 [1]: 430 nM | IC50 [2]: 820 nM
SMILES: CN(C)c1cccc(-c2cc(C(=O)O)nc(C(=O)O)c2)c1

IC50 [1]: 130 nM | IC50 [2]: 520 nM
SMILES: O=C(O)c1cc(-c2ccccc2O)cc(C(=O)O)n1

IC50 [2]: 13600 nM
SMILES: CN(C)c1cc(C(=O)O)nc(C(=O)O)c1

IC50 [2]: > 50000 nM
SMILES: O=C(O)c1cccc(C(=O)N2CCCCC2)n1

IC50 [1]: 590 nM | IC50 [2]: 860 nM
SMILES: O=C(Cc1ccccc1)Nc1cccc(-c2cc(C(=O)O)nc(C(=O)O)c2)c1

IC50 [2]: 49000 nM
SMILES: O=C(O)CNC(=O)c1cccc(C(=O)O)n1

IC50 [2]: 4900 nM
SMILES: O=C(O)c1cc(NCc2ccco2)cc(C(=O)O)n1

SMILES: C[C@H](CS)C(=O)N1CCC[C@H]1C(=O)O
Activity (Bacteria [11]): Active | Activity (Bacteria [12]): 10% | Activity (Bacteria [13]): Active | Activity [9]: inactive | Activity (Bacteria [10]): inactive | Activity (Bacteria [14]): Active

IC50 [2]: > 50000 nM
SMILES: COc1ccc(NC(=O)c2cccc(C(=O)O)n2)cc1

IC50 [2]: 9100 nM
SMILES: O=C(O)c1cc(NCCc2ccccc2)cc(C(=O)O)n1

IC50 [1]: 130 nM | IC50 [2]: 860 nM
SMILES: O=C(Nc1cccc(-c2cc(C(=O)O)nc(C(=O)O)c2)c1)c1ccccc1

IC50 [1]: 500 nM | IC50 [2]: 500 nM
SMILES: COc1ccccc1-c1cc(C(=O)O)nc(C(=O)O)c1

inhibition [3]: > 60% | inhibition (Bacteria [4]): > 60% | inhibition [5]: > 60%
SMILES: c1cnc2c(c1)ccc1cccnc12

IC50 [1]: 200 nM | IC50 [2]: 890 nM
SMILES: O=C(O)c1cccc(-c2cc(C(=O)O)nc(C(=O)O)c2)c1

IC50 [1]: 540 nM | IC50 [2]: 1030 nM
SMILES: Nc1ccc(-c2cc(C(=O)O)nc(C(=O)O)c2)cc1

IC50 [2]: > 50000 nM
SMILES: O=C(O)c1cccc(C(=O)NCc2ccco2)n1

IC50 [2]: 5200 nM
SMILES: O=C(O)c1cc(NCc2cccs2)cc(C(=O)O)n1

IC50 [1]: 930 nM | IC50 [2]: 990 nM
SMILES: CC(=O)Nc1cccc(-c2cc(C(=O)O)nc(C(=O)O)c2)c1

inhibition [3]: > 60% | inhibition (Bacteria [4]): > 60% | inhibition [5]: > 60%
SMILES: Oc1ccc[nH]c1=S

IC50 [2]: > 50000 nM
SMILES: O=C(O)c1cccc(C(=O)NCC2CCCO2)n1 (stereo unspecified)

IC50 [1]: 1070 nM | IC50 [2]: 800 nM
SMILES: COc1cccc(-c2cc(C(=O)O)nc(C(=O)O)c2)c1

IC50 [2]: 7200 nM
SMILES: COc1ccc(CNc2cc(C(=O)O)nc(C(=O)O)c2)cc1

inhibition [3]: > 60% | inhibition (Bacteria [4]): > 60% | inhibition [5]: > 60%
SMILES: O=C(O)c1ccc2cccc(O)c2n1

IC50 [15]: 4 nM
SMILES: NCCNCc1ccc(C(=O)N[C@H]2Cc3cccc(C(=O)O)c3O[B-]2(O)O)cc1

IC50 [15]: 4000 nM
SMILES: N[C@@H](CN[C@@H](CN[C@@H](CC(=O)O)C(=O)O)C(=O)O)C(=O)O

SMILES: O=C(O)c1cccc(C(=O)O)n1 [DIPICOLINIC ACID]
Activity (Bacteria [6]): 20% | IC50 [1]: 410 nM | inhibition (Bacteria [16]): inactive | inhibition [3]: > 60% | inhibition (Bacteria [4]): > 60% | Activity [17]: Active | Activity (Bacteria [7]): Active | IC50 (Beta-lactamase VIM-2): 1660 nM | IC50 [2]: 520 nM | inhibition [5]: > 60% | Activity (Bacteria [8]): Active | Activity (Bacteria [13]): Active | Activity (Bacteria [10]): Active
